From ChEMBL document CHEMBL3352791, “Thioaryl naphthylmethanone oxime ether analogs as novel anticancer agents” (J Med Chem, 2014) come the findings set out here.

Structures are written as SMILES. Active and inactive are the calls of the source. The calls are words filed in the database; no cut-off is given here.

A short description of assay [1]: Antiproliferative activity against human HCT116 cells after 24 hrs by MTT assay. As to conditions: HCT-116, 24 h. Type of assay: functional, cell-based. The method, boiled down:
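MTT viability: cells seeded at 1×10^4 per well in DMEM with 10% FBS, left to adhere overnight, then serum-starved 4 h. Compounds were given at a range of doses, with 0.1% DMSO vehicle as control. EC50 was taken from dose-response curves spanning 100nM-50µM. Data are mean ± SEM from at least three independent experiments.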
On the technique in general: Tetrazolium assays rely on reduction of a dye to a coloured formazan, in cell work by metabolically active cells.

Assay [2] has as its system MCF7. As to the kind of experiment: Antitumor activity against human MCF7 cells xenografted in NIH-3 mouse assessed as reduction in tumor volume at 16 mg/kg, po for 25 days relative to control. The note with it: MCF7, 600 h. Type of assay: functional. (In general: A xenograft is tissue or cells of one species grown in another, often human tumour cells in immunodeficient mice.)

Assay [3] concerns MDA-MB-231. Description: Antiproliferative activity against human […] cells assessed as growth recovery treated up to 5 uM for 24 hrs followed by maintained in drug free medium for 72 hrs by MTT assay. Type of assay: functional.
The subject of assay [4] is MCF7. As to the kind of experiment: Cell cycle arrest in human […] MCF7 cells assessed as accumulation at S phase at 2.5 uM by propidium iodide staining by FACS analysis (reference value: 24.76%). Type of assay: functional. For orientation: In flow cytometry, cells or beads pass a laser one at a time.
For assay [5], the system named is MDA-MB-231. As to the kind of experiment: Cell cycle arrest in human […] cells assessed as accumulation at S phase at 7.5 uM by propidium iodide staining by FACS analysis (reference value: 13.72%). Type of assay: functional.
The target of assay [6] is Receptor-type tyrosine-protein kinase FLT3 (Homo sapiens) (UniProt P36888). As to the kind of experiment: Inhibition of Flt3 (unknown origin) at 10 uM.
Sequence of Receptor-type tyrosine-protein kinase FLT3 (Homo sapiens) (P36888 whole entry): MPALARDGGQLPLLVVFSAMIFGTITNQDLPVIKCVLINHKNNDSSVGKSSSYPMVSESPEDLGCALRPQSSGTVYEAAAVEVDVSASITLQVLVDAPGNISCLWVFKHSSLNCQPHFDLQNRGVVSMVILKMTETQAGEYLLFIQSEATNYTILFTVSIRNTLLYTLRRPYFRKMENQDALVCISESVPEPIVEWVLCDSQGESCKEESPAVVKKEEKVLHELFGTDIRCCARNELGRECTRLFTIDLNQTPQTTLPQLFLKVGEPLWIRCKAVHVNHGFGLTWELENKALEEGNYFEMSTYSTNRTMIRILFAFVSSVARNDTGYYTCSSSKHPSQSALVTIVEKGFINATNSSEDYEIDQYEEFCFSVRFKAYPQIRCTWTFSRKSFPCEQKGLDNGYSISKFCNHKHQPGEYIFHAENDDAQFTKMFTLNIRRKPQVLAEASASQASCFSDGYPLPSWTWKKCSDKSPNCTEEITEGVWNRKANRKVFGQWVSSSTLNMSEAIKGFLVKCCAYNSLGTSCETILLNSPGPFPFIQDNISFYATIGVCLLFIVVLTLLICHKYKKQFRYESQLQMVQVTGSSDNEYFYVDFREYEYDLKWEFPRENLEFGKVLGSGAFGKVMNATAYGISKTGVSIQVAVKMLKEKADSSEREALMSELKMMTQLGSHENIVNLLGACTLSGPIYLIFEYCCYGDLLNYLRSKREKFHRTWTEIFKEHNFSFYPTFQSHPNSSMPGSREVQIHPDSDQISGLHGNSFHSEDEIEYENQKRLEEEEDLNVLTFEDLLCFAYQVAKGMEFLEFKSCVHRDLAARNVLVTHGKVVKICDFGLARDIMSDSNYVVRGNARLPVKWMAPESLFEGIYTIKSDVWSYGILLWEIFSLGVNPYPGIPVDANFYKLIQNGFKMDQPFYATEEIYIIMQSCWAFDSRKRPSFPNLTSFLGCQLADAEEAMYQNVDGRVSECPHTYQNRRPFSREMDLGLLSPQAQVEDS
In assay [7] the target is Epidermal growth factor receptor (Homo sapiens) (UniProt P00533). As to the kind of experiment: Inhibition of EGF-induced EGFR phosphorylation at Tyr845 in human MCF7 cells at 1 uM by ELISA. Format: cell-based.
Sequence of Epidermal growth factor receptor (Homo sapiens) (P00533 whole entry): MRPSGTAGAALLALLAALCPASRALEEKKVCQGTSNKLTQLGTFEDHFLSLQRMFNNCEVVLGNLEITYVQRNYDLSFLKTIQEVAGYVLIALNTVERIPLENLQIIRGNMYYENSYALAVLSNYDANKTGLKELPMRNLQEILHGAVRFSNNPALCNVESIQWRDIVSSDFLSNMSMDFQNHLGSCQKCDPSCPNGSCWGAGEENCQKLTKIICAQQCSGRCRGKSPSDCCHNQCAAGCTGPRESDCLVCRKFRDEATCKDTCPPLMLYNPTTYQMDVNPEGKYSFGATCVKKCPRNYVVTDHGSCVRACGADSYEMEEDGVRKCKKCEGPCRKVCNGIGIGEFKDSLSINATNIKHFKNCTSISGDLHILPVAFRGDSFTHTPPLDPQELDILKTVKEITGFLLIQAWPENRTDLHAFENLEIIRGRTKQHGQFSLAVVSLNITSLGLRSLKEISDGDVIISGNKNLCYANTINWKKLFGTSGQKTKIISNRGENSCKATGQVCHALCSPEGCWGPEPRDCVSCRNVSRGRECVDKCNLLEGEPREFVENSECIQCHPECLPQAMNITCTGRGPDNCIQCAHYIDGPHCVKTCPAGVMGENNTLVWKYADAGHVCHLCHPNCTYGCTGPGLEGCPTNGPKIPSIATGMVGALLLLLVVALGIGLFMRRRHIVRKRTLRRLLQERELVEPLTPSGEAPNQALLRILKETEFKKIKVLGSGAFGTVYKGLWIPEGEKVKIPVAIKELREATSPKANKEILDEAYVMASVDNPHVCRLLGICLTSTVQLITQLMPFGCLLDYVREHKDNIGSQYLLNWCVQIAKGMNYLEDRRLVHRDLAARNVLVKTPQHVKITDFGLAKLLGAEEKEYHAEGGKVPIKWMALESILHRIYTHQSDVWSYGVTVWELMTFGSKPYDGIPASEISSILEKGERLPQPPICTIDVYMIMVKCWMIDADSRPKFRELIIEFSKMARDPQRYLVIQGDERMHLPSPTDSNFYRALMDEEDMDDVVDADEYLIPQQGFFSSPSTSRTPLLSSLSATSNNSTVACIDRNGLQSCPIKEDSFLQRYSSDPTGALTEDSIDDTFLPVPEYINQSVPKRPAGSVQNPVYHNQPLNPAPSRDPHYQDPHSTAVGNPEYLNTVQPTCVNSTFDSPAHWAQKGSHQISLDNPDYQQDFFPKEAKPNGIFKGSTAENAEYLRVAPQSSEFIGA
Assay [8] addresses T1, Signal transducer and activator of transcription 1-alpha/beta (Homo sapiens) (UniProt P42224).
T1 sequence (whole entry): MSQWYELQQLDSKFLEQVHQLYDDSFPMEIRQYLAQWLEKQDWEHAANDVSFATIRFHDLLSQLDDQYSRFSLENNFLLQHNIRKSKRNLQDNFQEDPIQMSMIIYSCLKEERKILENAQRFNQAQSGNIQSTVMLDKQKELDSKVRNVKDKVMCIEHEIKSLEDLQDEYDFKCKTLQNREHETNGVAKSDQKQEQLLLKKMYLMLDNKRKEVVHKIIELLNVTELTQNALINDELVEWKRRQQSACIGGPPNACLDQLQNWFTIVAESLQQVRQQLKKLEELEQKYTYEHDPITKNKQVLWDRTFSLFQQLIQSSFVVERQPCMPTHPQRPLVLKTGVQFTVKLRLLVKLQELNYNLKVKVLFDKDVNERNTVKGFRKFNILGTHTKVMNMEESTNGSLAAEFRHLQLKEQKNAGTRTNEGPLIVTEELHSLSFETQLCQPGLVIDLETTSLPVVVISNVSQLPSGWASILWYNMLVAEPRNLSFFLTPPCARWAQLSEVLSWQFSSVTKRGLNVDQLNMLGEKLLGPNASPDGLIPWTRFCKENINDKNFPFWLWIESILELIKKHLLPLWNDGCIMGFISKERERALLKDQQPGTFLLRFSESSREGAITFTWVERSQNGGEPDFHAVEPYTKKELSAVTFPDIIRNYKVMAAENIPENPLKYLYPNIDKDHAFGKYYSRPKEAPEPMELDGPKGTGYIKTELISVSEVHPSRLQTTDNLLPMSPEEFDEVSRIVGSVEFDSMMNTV
Description: Inhibition of basal level STAT1 phosphorylation in human MDA-MB-231 cells at 1 uM by ELISA. Type of assay: cell-based.

The subject of assay [9] is MDA-MB-231. Description: Inhibition of TGF-beta1 expression in human MDA-MB-231 cells at 1 uM after 24 hrs by qPCR analysis. Format: functional, cell-based. The method, boiled down:
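Gene expression was measured by qPCR in MDA-MB-231 breast cancer cells treated with 1µM compound. GAPDH served as the housekeeping internal control.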

The target in assay [10] is T2, Mitogen-activated protein kinase; ERK1/ERK2 (Homo sapiens) (UniProt P27361+P28482). Description: Inhibition of basal level ERK1/2 phosphorylation in human MCF7 cells at 1 uM by ELISA. Format: cell-based.
T2 sequence (P27361 whole entry, looked up): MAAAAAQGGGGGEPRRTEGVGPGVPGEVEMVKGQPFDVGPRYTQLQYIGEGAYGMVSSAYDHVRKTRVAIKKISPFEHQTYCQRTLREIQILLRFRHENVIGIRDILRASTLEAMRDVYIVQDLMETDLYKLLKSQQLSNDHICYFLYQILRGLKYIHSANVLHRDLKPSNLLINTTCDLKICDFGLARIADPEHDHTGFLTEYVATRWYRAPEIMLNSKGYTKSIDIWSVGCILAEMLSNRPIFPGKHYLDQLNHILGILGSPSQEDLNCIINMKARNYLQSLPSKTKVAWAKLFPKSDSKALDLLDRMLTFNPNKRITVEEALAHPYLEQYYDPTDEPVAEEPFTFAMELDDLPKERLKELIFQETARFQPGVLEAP
T2 sequence (P28482 whole entry, looked up): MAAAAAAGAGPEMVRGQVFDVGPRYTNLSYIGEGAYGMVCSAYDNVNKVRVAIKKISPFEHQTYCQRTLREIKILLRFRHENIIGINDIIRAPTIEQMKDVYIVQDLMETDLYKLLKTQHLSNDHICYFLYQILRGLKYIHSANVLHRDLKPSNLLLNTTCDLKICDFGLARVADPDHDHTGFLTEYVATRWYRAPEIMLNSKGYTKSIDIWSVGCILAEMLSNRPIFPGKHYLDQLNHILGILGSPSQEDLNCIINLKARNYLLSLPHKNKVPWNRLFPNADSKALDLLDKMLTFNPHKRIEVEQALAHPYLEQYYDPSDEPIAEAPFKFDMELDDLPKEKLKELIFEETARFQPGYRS
Assay [11] addresses Platelet-derived growth factor receptor beta (Homo sapiens) (UniProt P09619). Description: Inhibition of PDGFRbeta (unknown origin) at 10 uM. The method, boiled down:
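Cell-free kinase profiling was run as a standard 33P-ATP-based in vitro kinase assay.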

Assay [12] concerns the target RAC-alpha serine/threonine-protein kinase (Homo sapiens) (UniProt P31749). Description: Inhibition of EGF-induced AKT phosphorylation in human MDA-MB-231 cells at 1 uM by ELISA. Format: cell-based.
Assay [13] concerns the target ETS domain-containing protein Elk-1 (Homo sapiens) (UniProt P19419). As to the kind of experiment: Inhibition of EGF-induced phosphorylated ELK1 in human MDA-MB-231 cells at 1 uM by ELISA. Type of assay: cell-based.
The target in assay [14] is Insulin receptor (Homo sapiens) (UniProt P06213). Description: Inhibition of IR (unknown origin) at 10 uM.
Assay [15] addresses T1, Signal transducer and activator of transcription 1-alpha/beta (Homo sapiens). As to the kind of experiment: Inhibition of EGF-induced STAT1 phosphorylation in human MCF7 cells at 1 uM by ELISA. Type of assay: cell-based.
Assay [16] has as its target cAMP and cAMP-inhibited cGMP 3',5'-cyclic phosphodiesterase 10A (Homo sapiens) (UniProt Q9Y233). As to the kind of experiment: Inhibition of PDE10A1 (unknown origin) activity at 1 to 10 uM.
In assay [17] the test system is MDA-MB-231. Description: Inhibition of secreted PAI-1 protein expression in human MDA-MB-231 cells at 1 uM after 24 hrs by ELISA. Type of assay: functional, cell-based. The method, boiled down:
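MDA-MB-231 cells were treated at 1µM for 24 h, with or without EGF. PAI-1 protein concentration in the collected conditioned medium was then measured by ELISA.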

Assay [18] concerns the target T1, Signal transducer and activator of transcription 1-alpha/beta (Homo sapiens). Description: Inhibition of EGF-induced STAT1 phosphorylation in human MDA-MB-231 cells at 1 uM by ELISA. Type of assay: cell-based.
The target of assay [19] is Signal transducer and activator of transcription 3 (Homo sapiens) (UniProt P40763). Description: Inhibition of EGF-induced STAT3 phosphorylation in human MCF7 cells at 1 uM by ELISA. Format: cell-based.
Sequence of Signal transducer and activator of transcription 3 (Homo sapiens) (P40763 whole entry): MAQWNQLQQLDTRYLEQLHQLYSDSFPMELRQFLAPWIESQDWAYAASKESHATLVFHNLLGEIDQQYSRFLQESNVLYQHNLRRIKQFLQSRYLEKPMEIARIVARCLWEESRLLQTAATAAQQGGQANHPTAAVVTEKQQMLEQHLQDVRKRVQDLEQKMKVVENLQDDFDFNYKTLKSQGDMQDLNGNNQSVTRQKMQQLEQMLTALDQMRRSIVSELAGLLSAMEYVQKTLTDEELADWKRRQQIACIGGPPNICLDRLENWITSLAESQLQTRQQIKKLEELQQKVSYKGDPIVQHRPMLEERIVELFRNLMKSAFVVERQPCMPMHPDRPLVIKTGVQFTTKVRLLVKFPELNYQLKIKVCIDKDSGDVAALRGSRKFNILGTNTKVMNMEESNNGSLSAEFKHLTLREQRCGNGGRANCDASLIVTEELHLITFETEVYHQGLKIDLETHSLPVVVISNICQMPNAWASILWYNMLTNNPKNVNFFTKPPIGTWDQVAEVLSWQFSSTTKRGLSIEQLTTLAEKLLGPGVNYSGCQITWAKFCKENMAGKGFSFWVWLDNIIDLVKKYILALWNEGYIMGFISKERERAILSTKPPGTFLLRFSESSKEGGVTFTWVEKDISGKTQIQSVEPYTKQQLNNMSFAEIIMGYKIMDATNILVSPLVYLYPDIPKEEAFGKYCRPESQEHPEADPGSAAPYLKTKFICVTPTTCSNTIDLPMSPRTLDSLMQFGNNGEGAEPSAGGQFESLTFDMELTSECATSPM
Assay [20] has the same target. As to the kind of experiment: Inhibition of basal level STAT3 phosphorylation in human MDA-MB-231 cells at 1 uM by ELISA. Format: cell-based.
Assay [21] has as its target RAC-alpha serine/threonine-protein kinase (Homo sapiens) (UniProt P31749). As to the kind of experiment: Inhibition of basal level AKT phosphorylation in human MDA-MB-231 cells at 1 uM by ELISA. Type of assay: cell-based.
Assay [22] relates to MDA-MB-231. Description: Induction of apoptosis in human […] cells assessed as loss of mitochondrial membrane potential at 5 uM after 24 hrs by JC-1 staining based flow cytometry. Type of assay: functional, cell-based. The method, boiled down:
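Cells treated at 5μM for 24 h, trypsinized, stained with JC-1 (1μg/ml) for 15 min at 37°C, washed in PBS and analysed by flow cytometry in FL1 and FL2 channels.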

Assay [23] concerns the target T2, Mitogen-activated protein kinase; ERK1/ERK2 (Homo sapiens). As to the kind of experiment: Inhibition of EGF-induced ERK1/2 phosphorylation in human MCF7 cells at 1 uM by ELISA. Type of assay: cell-based.
Assay [24] has as its system MDA-MB-231. Description: Induction of apoptosis in human […] cells assessed as caspase 8 activation at 2.5 to 7.5 uM by Caspase-Glo assay. Format: functional, cell-based. An outline of the steps:
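Caspase-8, -9 and -3 activities measured with Caspase-Glo 8, 9 and 3 kits; mean ± SEM from three independent experiments.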

Sequence of RAC-alpha serine/threonine-protein kinase (Homo sapiens) (P31749 whole entry, the tested form may be a part): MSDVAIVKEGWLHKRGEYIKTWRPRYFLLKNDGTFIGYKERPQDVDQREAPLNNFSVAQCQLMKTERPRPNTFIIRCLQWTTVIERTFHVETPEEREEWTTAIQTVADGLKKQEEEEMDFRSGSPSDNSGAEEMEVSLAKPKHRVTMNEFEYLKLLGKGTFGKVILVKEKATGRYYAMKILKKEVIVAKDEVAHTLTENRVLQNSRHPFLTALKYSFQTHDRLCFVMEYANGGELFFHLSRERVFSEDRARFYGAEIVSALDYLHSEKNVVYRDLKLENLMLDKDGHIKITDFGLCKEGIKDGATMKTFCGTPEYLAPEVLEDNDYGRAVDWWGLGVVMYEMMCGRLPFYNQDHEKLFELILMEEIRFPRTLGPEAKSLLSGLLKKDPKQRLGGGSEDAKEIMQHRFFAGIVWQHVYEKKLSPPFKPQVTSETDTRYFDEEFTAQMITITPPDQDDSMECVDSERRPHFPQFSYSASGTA
Sequence of ETS domain-containing protein Elk-1 (Homo sapiens) (P19419 whole entry, the tested form may be a part): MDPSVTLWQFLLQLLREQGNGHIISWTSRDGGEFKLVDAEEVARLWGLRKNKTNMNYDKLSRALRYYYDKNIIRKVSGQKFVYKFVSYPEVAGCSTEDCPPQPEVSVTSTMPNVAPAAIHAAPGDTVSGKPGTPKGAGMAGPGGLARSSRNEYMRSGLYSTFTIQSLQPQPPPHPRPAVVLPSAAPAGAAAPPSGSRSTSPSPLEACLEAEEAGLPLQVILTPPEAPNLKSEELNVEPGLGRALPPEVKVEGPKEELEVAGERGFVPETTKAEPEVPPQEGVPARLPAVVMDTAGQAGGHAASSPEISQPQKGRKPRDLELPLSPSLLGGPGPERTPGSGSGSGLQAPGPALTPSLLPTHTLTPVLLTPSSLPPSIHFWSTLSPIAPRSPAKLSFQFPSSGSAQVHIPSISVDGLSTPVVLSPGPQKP

In general, EC50 refers to the concentration giving half of the maximal effect. Low readings indicate a more potent agent, high ones a less potent agent. In general, inhibition in vivo refers to the drop in the measured response relative to a control, in per cent. Compound `CCN(CC)CCO/N=C(\c1ccc(SC)cc1)c1cccc2ccccc12.O=C(O)C(=O)O` had an EC50 in assay [1] of 7.7 µM. The inhibition in vivo at 16 mg/kg with MCF7 [2] stood at 50%. In addition, the Activity in the assay with MDA-MB-231 [3] is 20%; in the assay on MCF7 [4], 16.82%; with MDA-MB-231 [5] it was 2.74%.
On to `CCN(CC)CCO/N=C(\c1ccc(SC)cc1)c1cccc2ccccc12`, for which the inhibition result in [6], in [8], in assay [11], in assay [14], in assay [15] and in [16] was “inactive” each time. Also, the inhibition entry in assay [18], in [20] and in assay [21] was “inactive” in each case. The inhibition result (in assay [7]; in the assay on MDA-MB-231 [9]; in [10]; in [12]; in [13]; with MDA-MB-231 [17]) was “Active” each time. The inhibition result in [19] and in [23] was “Active” in each case. In addition, the outcome in the assay with MDA-MB-231 [22] and in the assay with MDA-MB-231 [24] was Active.
